17 compounds from ChEMBL document CHEMBL4145478, “Synthesis and biological evaluation of bifendate derivatives bearing 6,7-dihydro-dibenzo[c,e]azepine scaffold as potential P-glycoprotein and tumor metastasis inhibitors” (Eur J Med Chem, 2018) can be followed below.

pIC50: −log10 of the molar value. Counter-ions that a name gives are not always drawn. The source made the active and inactive calls. No cut-off for these calls is given here.

In data set [1] the test system is K562/A02. The experiment in a line: Cytotoxicity against human K562/A02 cells assessed as reduction in cell viability after 72 hrs by MTS assay. The class given is cell-based. The settings on record: K562/A02, 72 h. The gist of the method: (§1)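 Cells (1×10^4/well) in RPMI-1640 grown 24 h, then exposed to a range of concentrations for 72 h at 37 °C, 5% CO₂. MTS added for a further 3 h at 37 °C; absorbance read at 490 nm. IC50 from dose-response curves; means of triplicate experiments.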
Background: Tetrazolium assays rely on reduction of a dye to a coloured formazan, in cell work by metabolically active cells.

The subject of data set [2] is K562. The experiment in a line: Cytotoxicity against human K562 cells assessed as reduction in cell viability after 72 hrs by MTS assay. Format: cell-based. Particulars: K562, 72 h. The gist of the method: as §1
Data set [3] deals with K562/A02. The experiment in a line: Inhibition of P-gp mediated efflux in human K562/A02 cells assessed as increase in intracellular Rh123 accumulation after 1 hr by flow cytometric analysis. The class given is cell-based. Summed up:
(§2)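 1×10^6 K562 or K562/A02 cells preincubated 1 h at 37 °C with compound (10 μM single dose; dose-response at 10, 3.3 and 0.3 μM), verapamil or 0.1% DMSO vehicle, then 0.5 μM Rh123 for 30 min. Stopped and washed three times with ice-cold PBS; flow cytometry. Fold change = fluorescence over vehicle; mean ± S.D., three independent experiments.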
In general terms: Flow cytometry measures light scatter and fluorescence of single cells or particles in a stream.

For data set [4], the system named is K562. Nature of the data set: Effect on intracellular Rh123 accumulation in human K562 cells at 0.3 to 10 uM after 1 hr by flow cytometric analysis. Format: functional, cell-based. The gist of the method:
as §2

Data set [5] relates to K562/A02. Nature of the data set: Inhibition of P-gp-mediated drug resistance in human K562/A02 cells assessed as reduction in adriamycin IC50 at 2 uM after 72 hrs by MTS assay relative to adriamycin alone. The class given is cell-based. The gist of the method:
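K562/A02 cells exposed to adriamycin with or without 2.0 μM modulator; verapamil 2.0 μM as reference. Viability by MTS after 72 h at 37 °C (absorbance 490 nm), adriamycin IC50 from dose-response curves. Reversal fold = adriamycin IC50 alone / adriamycin IC50 with modulator.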

Data set [6] deals with K562/A02. The experiment in a line: Effect on P-gp mRNA expression in human K562/A02 cells at 2 uM after 48 hrs by RT-PCR analysis. The class given is functional, cell-based.
In data set [7] the test system is K562/A02. The experiment in a line: Effect on P-gp protein expression in human K562/A02 cells at 2 uM after 48 hrs by Western blot analysis. The class given is functional, cell-based. In general terms: A western blot detects proteins with antibodies after separation by electrophoresis.
Data set [8] deals with MDA-MB-231. Nature of the data set: Antimigratory activity against human MDA-MB-231 cells assessed as reduction in wound healing after 24 hrs by inverted microscopic analysis. Format: functional, cell-based. Summed up:
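Confluent MDA-MB-231 monolayer scratched with 200 μL pipette tip, washed twice with PBS, then exposed to 5, 15 or 45 μM in DMEM with 10% FBS. Wound photographed by inverted microscope at 0 and 24 h. Relative migration = migration distance of treated cells divided by that of control.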

For data set [9], the system named is MDA-MB-231. Nature of the data set: Antimigratory activity against human MDA-MB-231 cells assessed as delay in cell migration at 5 to 45 uM after 4 hrs by crystal violet staining-based chamber migration assay relative to control. The class given is functional. Summed up: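 MDA-MB-231 cells pretreated 24 h with 5, 15 or 45 μM, suspended in serum-free medium and placed in upper transwell compartment; lower compartment medium with 10% FBS. After 4 h non-migrated cells swabbed off; migrated cells fixed in methanol, stained with 0.5% crystal violet, counted manually in three random fields. Migrated cells expressed as % of control.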

Data set [10] has as its system MDA-MB-231. The experiment in a line: Antimigratory activity against human MDA-MB-231 cells assessed as reduction in cell invasion at 5 to 45 uM after 24 hrs by crystal violet staining-based matrigel assay. Format: functional. The gist of the method: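 MDA-MB-231 cells pretreated 24 h with 5, 15 or 45 μM, seeded in serum-free medium into transwell chambers precoated with matrigel (40 μg/100 μL/chamber, 37°C, 1 h); lower compartment medium with 10% FBS. Incubation 24 h, then invaded cells stained with crystal violet and counted in three random fields; expressed as % of control.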

Data set [11] deals with 72 kDa type IV collagenase (Homo sapiens) (UniProt P08253). The experiment in a line: Inhibition of MMP2 activity in human MDA-MB-231 cells after 24 hrs by gelatin zymography assay. The class given is cell-based.
Data set [12] concerns MDA-MB-231. Nature of the data set: Inhibition of MMP2 expression in human MDA-MB-231 cells after 24 hrs by Western blot analysis. The class given is functional, cell-based. Summed up: (§3)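 MDA-MB-231 cells exposed to 5, 15 or 45 μM for 24 h, then lysed; immunoblotted with antibodies against MMP-2 and MMP-9; detection with BCIP/NBT alkaline phosphatase substrate for 15 min.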

For data set [13], the system named is MDA-MB-231. The experiment in a line: Inhibition of MMP9 expression in human MDA-MB-231 cells after 24 hrs by Western blot analysis. The class given is functional, cell-based. Summed up:
as §3

Data set [14] concerns MDA-MB-231. Nature of the data set: Antiproliferative activity against human MDA-MB-231 cells after 72 hrs by MTT assay. The settings on record: MDA-MB-231, 72 h. The class given is cell-based.
The target of data set [15] is Matrix metalloproteinase-9 (Homo sapiens) (UniProt P14780). The experiment in a line: Inhibition of MMP9 activity in human MDA-MB-231 cells after 24 hrs by gelatin zymography assay.
Data set [16] deals with 72 kDa type IV collagenase (Homo sapiens) (UniProt P08253). The experiment in a line: Residual MMP2 activity in human MDA-MB-231 cells at 5 uM after 24 hrs by gelatin zymography assay relative to control.
Data set [17] deals with MMP-9 (92 kDa type IV collagenase, Homo sapiens). The experiment in a line: Inhibition of MMP9 activity in human MDA-MB-231 cells at 5 uM after 24 hrs by gelatin zymography assay relative to control; values are per cent of control.
Data set [18] is described as follows: Selectivity ratio of IC50 for human K562/A02 cells to IC50 for human K562 cells. Format: ADME. Particulars: K562/A02 cells and K562 cells, read-out: Ratio IC50.

72 kDa type IV collagenase (Homo sapiens), sequence (P08253 110-660 limits assumed): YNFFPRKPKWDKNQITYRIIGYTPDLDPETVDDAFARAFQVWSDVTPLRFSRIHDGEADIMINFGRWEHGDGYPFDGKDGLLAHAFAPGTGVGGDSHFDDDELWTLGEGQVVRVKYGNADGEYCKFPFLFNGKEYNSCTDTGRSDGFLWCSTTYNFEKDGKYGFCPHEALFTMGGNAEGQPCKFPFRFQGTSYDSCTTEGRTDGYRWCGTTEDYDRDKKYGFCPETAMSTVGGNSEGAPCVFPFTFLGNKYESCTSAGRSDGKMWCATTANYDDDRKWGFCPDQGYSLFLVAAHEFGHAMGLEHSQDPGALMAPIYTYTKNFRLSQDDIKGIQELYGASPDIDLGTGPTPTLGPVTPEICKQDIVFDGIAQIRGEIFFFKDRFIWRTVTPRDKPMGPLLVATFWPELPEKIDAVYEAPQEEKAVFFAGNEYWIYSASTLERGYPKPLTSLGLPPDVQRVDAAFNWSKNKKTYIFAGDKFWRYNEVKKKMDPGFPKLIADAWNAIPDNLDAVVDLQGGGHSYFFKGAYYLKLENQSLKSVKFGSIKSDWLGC
Matrix metalloproteinase-9 (Homo sapiens), sequence (P14780 whole entry): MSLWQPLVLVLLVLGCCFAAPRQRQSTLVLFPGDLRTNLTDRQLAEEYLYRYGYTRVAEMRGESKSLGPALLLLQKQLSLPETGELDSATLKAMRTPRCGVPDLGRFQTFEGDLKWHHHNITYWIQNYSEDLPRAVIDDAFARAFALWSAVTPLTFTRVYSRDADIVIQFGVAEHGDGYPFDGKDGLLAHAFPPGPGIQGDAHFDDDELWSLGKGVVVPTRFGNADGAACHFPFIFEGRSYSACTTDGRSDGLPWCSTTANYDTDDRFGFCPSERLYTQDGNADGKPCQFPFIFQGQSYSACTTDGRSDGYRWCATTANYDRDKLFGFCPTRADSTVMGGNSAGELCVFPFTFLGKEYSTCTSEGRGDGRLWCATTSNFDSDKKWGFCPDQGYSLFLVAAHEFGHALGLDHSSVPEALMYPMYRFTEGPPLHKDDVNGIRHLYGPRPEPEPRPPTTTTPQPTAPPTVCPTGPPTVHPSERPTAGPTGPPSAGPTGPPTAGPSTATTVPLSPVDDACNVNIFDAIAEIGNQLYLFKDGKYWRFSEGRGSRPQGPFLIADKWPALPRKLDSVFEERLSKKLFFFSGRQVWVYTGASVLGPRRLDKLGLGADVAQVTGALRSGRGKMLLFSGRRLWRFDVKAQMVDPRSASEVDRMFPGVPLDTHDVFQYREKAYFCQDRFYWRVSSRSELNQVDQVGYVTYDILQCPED

As for `COc1cc2c(c3c1OCO3)-c1c(cc(OC)c3c1OCO3)CN(CCCCCCNC(=O)c1ccc(C)cc1)C2`, the values for the pIC50 in the data set with K562/A02 [1] and in the data set on K562 [2] were 4.63 and 5.09, respectively.

Regarding `COc1ccc(C(=O)NCCN2Cc3cc(OC)c4c(c3-c3c(cc(OC)c5c3OCO5)C2)OCO4)cc1OC`, the inhibition result in the data set on K562/A02 [3] was “Dose-dependent effect”. In addition, in the data set on K562 [4], the inhibition result was “inactive”. In addition, the pIC50 with K562/A02 [1] was 4.18; with K562 [2] it was 4.52.

With `COc1cc(C(=O)NCCN2Cc3cc(OC)c4c(c3-c3c(cc(OC)c5c3OCO5)C2)OCO4)cc(OC)c1OC`, the inhibition entry (with K562/A02 [3]; in data set [11]; in the data set on MDA-MB-231 [12]; with MDA-MB-231 [13]; in data set [15]) was “Dose-dependent effect” each time. Moreover, the inhibition result with K562 [4] was “inactive”. Besides, the pIC50 in the data set with K562/A02 [1] is 4.33; in the data set on K562 [2], 4.77; in the data set on MDA-MB-231 [14] it was 4.07. Moreover, in the data set with K562/A02 [5], the fold change (FC) is 3.82. Also, the outcome with K562/A02 [6] and in the data set on K562/A02 [7] was inactive. The outcome in the data set with MDA-MB-231 [8] and in the data set on MDA-MB-231 [10] was Active. Besides, the Activity in the data set on MDA-MB-231 [9] is 65.7%. In addition, the figures for the residual activity in data set [16] and in data set [17] were 59.1% and 58.2%, respectively.

Take `COc1cc2c(c3c1OCO3)-c1c(cc(OC)c3c1OCO3)CN(CCCCCCNC(=O)c1cccs1)C2`: the pIC50 with K562/A02 [1] was 4.54; with K562 [2] it was 4.90.

On to `COc1cc2c(c3c1OCO3)-c1c(cc(OC)c3c1OCO3)CN(CCc1ccc3c(c1)OCO3)C2`, for which the pIC50 in the data set on K562/A02 [1] is less than 4.00; in the data set with K562 [2], 4.29. Besides, the fold change (FC) with K562/A02 [5] was 3.99.

For `COc1ccccc1NC(=O)CCN1Cc2cc(OC)c3c(c2-c2c(cc(OC)c4c2OCO4)C1)OCO3`, the pIC50 is 4.14 in the data set with K562/A02 [1] and 4.64 with K562 [2].

On to `COc1cc2c(c3c1OCO3)-c1c(cc(OC)c3c1OCO3)CN(CCCCCCNC(=O)c1ccc(Cl)c(Cl)c1)C2`, for which the pIC50 was 4.94 with K562/A02 [1] and 5.29 in the data set with K562 [2].

With `COc1ccccc1C(=O)NCCCCCCN1Cc2cc(OC)c3c(c2-c2c(cc(OC)c4c2OCO4)C1)OCO3`, the pIC50 with K562/A02 [1] was 4.58; in the data set on K562 [2] it was 4.96.

`COc1ccccc1C(=O)NCCN1Cc2cc(OC)c3c(c2-c2c(cc(OC)c4c2OCO4)C1)OCO3`: the pIC50 with K562/A02 [1] was 4.19; with K562 [2] it was 4.82.

As to `COc1cccc2c1C(=O)c1c(O)c3c(c(O)c1C2=O)C[C@@](O)(C(=O)CO)C[C@@H]3O[C@H]1C[C@H](N)[C@H](O)[C@H](C)O1` [DOXORUBICIN HYDROCHLORIDE], the pIC50 with K562/A02 [1] is 4.60; in the data set on K562 [2] it was 6.41. The selectivity ratio in data set [18] was 64.

Consider `COc1cc2c(c3c1OCO3)-c1c(cc(OC)c3c1OCO3)CN(CCCCCCNC(=O)c1ccc(Cl)cc1)C2`, for which the pIC50 in the data set on K562/A02 [1] is 4.74; in the data set with K562 [2], 5.23.

Regarding `COc1ccc(C(=O)NCCCCCCN2Cc3cc(OC)c4c(c3-c3c(cc(OC)c5c3OCO5)C2)OCO4)cc1OC`, the results for the pIC50 in the data set with K562/A02 [1] and with K562 [2] were 4.55 and 4.85, respectively.

As to `COc1ccc(NC(=O)CCN2Cc3cc(OC)c4c(c3-c3c(cc(OC)c5c3OCO5)C2)OCO4)cc1OC`, the inhibition entry (with K562/A02 [3]; in data set [11]; in the data set with MDA-MB-231 [12]; with MDA-MB-231 [13]; in [15]) was “Dose-dependent effect” each time. Moreover, the inhibition entry with K562 [4] was “inactive”. Moreover, the values for the pIC50 in the data set with K562/A02 [1], in the data set on K562 [2] and in the data set on MDA-MB-231 [14] were 4.16, 4.46 and 4.09, respectively. Further, the fold change (FC) in the data set on K562/A02 [5] was 5.76. For the same compound, the result in the data set with K562/A02 [6] and in the data set with K562/A02 [7] was inactive. For the same compound, the outcome in the data set with MDA-MB-231 [8] and in the data set on MDA-MB-231 [10] was Active. Further, the Activity in the data set with MDA-MB-231 [9] stood at 54.8%. Further, the values for the residual activity in [16] and in data set [17] were 52.8% and 52.6%, respectively.

In the case of `COc1cc2c(c3c1OCO3)-c1c(cc(OC)c3c1OCO3)CN(CCCCCCNC(=O)c1ccc(Cl)cc1Cl)C2`, the pIC50 in the data set with K562/A02 [1] is 4.46; in the data set with K562 [2], 4.86.

As for `COc1cc2c(c3c1OCO3)-c1c(cc(OC)c3c1OCO3)CN(CCNC(=O)c1ccc(C)cc1)C2`, the pIC50 in the data set with K562/A02 [1] was 4.55; with K562 [2], 4.84.

As for `COc1cc(C(=O)NCCCCCCN2Cc3cc(OC)c4c(c3-c3c(cc(OC)c5c3OCO5)C2)OCO4)cc(OC)c1OC`, the figures for the pIC50 with K562/A02 [1] and with K562 [2] were 4.50 and 4.93, respectively.

As to `COc1ccc(NC(=O)CCN2Cc3cc(OC)c4c(c3-c3c(cc(OC)c5c3OCO5)C2)OCO4)cc1`, the pIC50 was 4.36 with K562/A02 [1] and 4.53 in the data set on K562 [2].

The term pIC50 denotes the negative decadic logarithm of the IC50, by convention in mol/L. The residual activity is the activity still measured, relative to the control. The low end stands for a large loss of activity, the high end for a small loss of activity.
